Only some compounds are listed: those with a hit (about 2.9% of all), similar ones and a draw of the others.
Wee1 degr inh = Wee1 degradation inhibitors, primary screen, cell-based, HeLa, Wee1K328M-luciferase, luminescence. HeLa Luc-Wee1K328M stability; 100% = proteasome inhibitor MG132 effect. reporter increase, % at 5 µM. 220,000 tested, 1.2% active;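 active means activation above the mean of all tested compounds plus 3 SD, set per screening run, cut at about 8.8% in these data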;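 further: cells exposed to compound for 20 h before luminescence read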
Target sequence (P30291 whole entry K328M): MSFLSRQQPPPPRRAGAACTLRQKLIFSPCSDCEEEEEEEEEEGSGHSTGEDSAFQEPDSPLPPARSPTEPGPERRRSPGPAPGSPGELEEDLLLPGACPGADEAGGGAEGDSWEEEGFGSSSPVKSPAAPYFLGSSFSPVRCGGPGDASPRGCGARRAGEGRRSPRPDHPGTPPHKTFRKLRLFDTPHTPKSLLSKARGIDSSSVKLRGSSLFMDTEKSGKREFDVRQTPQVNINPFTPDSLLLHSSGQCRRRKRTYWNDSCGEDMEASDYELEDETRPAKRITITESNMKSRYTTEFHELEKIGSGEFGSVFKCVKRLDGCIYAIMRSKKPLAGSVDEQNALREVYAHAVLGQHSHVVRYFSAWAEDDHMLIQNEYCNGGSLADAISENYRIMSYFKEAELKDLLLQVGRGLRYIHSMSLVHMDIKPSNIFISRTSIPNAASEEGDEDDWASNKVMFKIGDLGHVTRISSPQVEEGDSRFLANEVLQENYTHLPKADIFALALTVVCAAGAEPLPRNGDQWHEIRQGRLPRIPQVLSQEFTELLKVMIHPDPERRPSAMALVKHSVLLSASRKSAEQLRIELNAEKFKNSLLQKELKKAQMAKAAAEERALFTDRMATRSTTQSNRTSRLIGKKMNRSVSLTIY
Ins promoter up = insulin promoter activators in MIN6 cells, imaging, high-content screening, mouse beta cells. MIN6 insulin promoter-GFP reporter; stronger effect = higher value. z-score at 5 µM. 190,000 tested, 0.3% active. AID 1625, 2009;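 active means z-score above 3 at 5 µM with at least 500 cells counted in the well; inconclusive means wells under 500 cells, flagged as cytotoxic or low count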
MT stabilize HCS = microtubule stabilizers in HeLa cells, primary screen, imaging, high-content imaging; HeLa tubulin immunostaining HCS, 24 h; share of cells brighter than vehicle mean+2SD; % tubulin-high responders, % at 10 µM; 200,000 tested, 0.83% active; AID 2205, 2009;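 active means plate Z-score above 3 for both tubulin-high and condensed-nucleus cell shares, with cell loss under 80%, at 10 µM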;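 further: anti alpha tubulin signal scored within the nucleus-defined area of each cell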
bCat nuc transl = modulators of beta-catenin nuclear translocation, primary screen, imaging, HeLa cells, immunofluorescence, high-content; nuclear translocation activity, % at 5 µM; AID 1665, 2009; 190,000 tested, 0.3% active;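 active means nuclear translocation activity above 50% at 5 µM, with a well cell count of 50 or more; inconclusive means wells under 50 cells across six images, flagged as toxic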;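 further: per-cell ratio of nuclear to cytoplasmic median beta-catenin stain intensity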
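Test system: human HeLa cells, endogenous beta-catenin. Times: 24 h compound exposure, 37°C. Measured by: beta-catenin immunofluorescence imaging with DAPI.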
Autophagy mod = autophagy modulators in MEF cells, primary screen, imaging, high-content, MEF GFP-LC3. AID 463193, 2010. calls only at 10 µM (by protocol). MEF GFP-LC3 puncta imaging; test concentration mostly 10 µM. 190,000 tested, 0.98% active;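 active means percentage of spot-positive cells more than 3 SD above its plate mean, without a fluorescence outlier flag or 80% toxicity; inconclusive means no clear call, values can overlap the other calls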
Wee1 stab conf = Wee1 degradation inhibitors, confirmation, cell-based, HeLa, Wee1K328M-luciferase, luminescence, triplicate | shares compounds with Wee1 degr inh | HeLa Luc-Wee1K328M degradation; vehicle 0%, proteasome-blocked wells 100% | activation, % at 5 µM | 1,100 tested, 4% active; in the data active means activation above about 8.9%
A number is an active result; . = inactive; ? = inconclusive; / = no result shown; + = active, no number.

SMILES	Wee1 degr inh	Ins promoter up	MT stabilize HCS	bCat nuc transl	Autophagy mod	Wee1 stab conf
COCC(C)NC(=O)c1cc2cccc([N+](=O)[O-])c2[nH]1 (stereo not given)	.	.	/	.	/	/
Cc1ccn2c(C(=O)c3ccc(Cl)cc3)cnc2c1	.	.	.	/	.	/
CCCCOC(=O)c1ccccc1N1C(=O)C2C3CCC(C3)C2C1=O (stereo not given)	12.4	.	.	.	.	.
Cc1c(C(=O)c2ccc([N+](=O)[O-])cc2)c(=O)n(C)c(=O)n1C	.	.	.	.	.	/
CN1CCN(C(=O)C23CC4CC(C2)CC(c2ccccc2)(C4)C3)CC1	.	.	.	.	.	/
Cc1cc(C)nc(-n2nc(C)cc2NC(=O)c2cccc(S(=O)(=O)N(C)C)c2)n1	/	.	/	.	/	/
CC(=O)c1ccc(NC(=O)COC(=O)c2nc(Cl)ccc2Cl)cc1	.	.	.	.	.	/
CC1(C)CC(=O)C2=C(C1)OC(N)=C(C#N)C2c1cc2c(cc1[N+](=O)[O-])OCO2 (stereo not given)	11	.	.	.	.	.
COc1ccc(C(=O)CSc2[nH]c(=O)cc(C(F)(F)F)c2C#N)cc1	.	.	/	.	/	/
O=C(N/N=C/C=C/c1ccccc1)c1cc2c(ccc3ccccc32)o1	.	.	.	.	.	/
CC(C)(C)OC(=O)N1CCN(c2ccc([N+](=O)[O-])cc2)CC1	.	.	.	.	.	/
CCCCCCOc1ccc(N2C(=O)CC(SC(=NCC)NCC)C2=O)cc1 (stereo not given)	.	.	.	.	.	/
COc1ccc(COC(=O)C2=C(C)NC(=O)NC2c2ccc(O)c(OC)c2)cc1 (stereo not given)	.	.	.	.	.	/
O=C(NCC1CCCO1)C(c1cccnc1)N(C(=O)Cc1cccs1)c1ccccc1 (stereo not given)	17	/	.	/	.	.
Nc1c(C(=O)O)sc2nc(-c3ccccc3)cc(-c3ccc(F)cc3)c12	.	.	/	.	/	/
COc1cc(C(=O)NCC(=O)OCC(=O)c2ccc[nH]2)cc(OC)c1OC	14.1	.	.	.	.	.
Cc1ccc(NC(=S)N2CCCC(O)C2)cc1 (stereo not given)	14	.	.	.	.	.
Cc1nnc(NC(=O)Cn2cnc3c2c(=O)n(C)c(=O)n3C)s1	12	.	.	.	.	.
O=C1C2ON(c3ccccc3)C(c3ccccc3F)C2C(=O)N1c1ccccc1 (stereo not given)	.	.	.	.	.	/
N#C/C(=C1/C(=O)Nc2ccc(Br)cc21)c1ccccn1	.	.	.	.	.	/
FC(F)(F)c1ccc(NC(=S)NCc2ccccc2)cc1	19.1	/	.	.	.	.
CNS(=O)(=O)c1cccc(C(=O)OCC(=O)Nc2ccc(Cl)cn2)c1	12	.	/	.	/	.
CCOc1ccc(NC(=O)C2C3CC/C=C\CCC32)cc1 (stereo not given)	11	.	/	.	/	.
CC(C)c1ccc(/C=C(\NC(=O)c2ccccc2)C(=O)NCCCN2CCOCC2)cc1	.	.	/	.	/	/
CC(C)c1ccc2[nH]c(O)c(N=NC(=O)c3cccc(S(=O)(=O)Nc4ccccc4Cl)c3)c2c1	20	.	.	.	.	.
SMILES	Wee1 degr inh	Ins promoter up	MT stabilize HCS	bCat nuc transl	Autophagy mod	Wee1 stab conf
CCOC(=O)C1=C(O)C(=O)N(Cc2ccccc2)CC1	.	.	.	.	.	/
CCOC(=O)C1CCN(C(=O)Nc2ccc(Cl)cc2Cl)CC1	.	.	.	.	.	/
Cc1noc(C)c1S(=O)(=O)Nc1ccc(C(=O)N2CCC(C)CC2)cc1	.	.	.	.	.	/
COc1ccc(CNCc2cccc(Oc3ccccc3)c2)cc1	.	/	.	.	.	/
CCOC(=O)N1CCN(C(=O)C2CCCN(Cc3nc(-c4ccc(Cl)cc4)oc3C)C2)CC1 (stereo not given)	.	.	.	/	+	/
Nc1c(C(=O)O)sc2nc(-c3ccccc3)cc(-c3ccccc3)c12	11	4.6	/	.	/	.
CN(C)c1nc(NCc2ccccc2)nc(SCC(=O)Nc2ccccc2)n1	.	.	.	.	.	/
CC(C)(C)Sc1ccccc1S(=O)(=O)C(C)(C)C	13	.	/	.	/	.
Cc1ccn2cc(CNS(=O)(=O)c3cccs3)nc2c1	13	.	/	.	/	.
CCN(CC)c1ccc(/C=N/NC(=O)c2ccoc2C)cc1	15.8	.	/	.	/	.
CC(C)(C)NC(=O)C(c1ccc(F)cc1)N(Cc1cccs1)C(=O)c1ccc(CN2CCOCC2)o1 (stereo not given)	10.9	.	.	.	.	.
O=C1CC(c2cc([N+](=O)[O-])ccc2Cl)c2c(ccc3ccccc23)N1 (stereo not given)	.	.	.	.	.	/
CC(C)(C)c1ccc(/C=N/NC(=S)NCc2ccccc2)cc1	17.1	/	.	.	.	.
Cn1ncc(N=Cc2c(O)ccc3ccccc23)c1C(=O)N1CCOCC1	.	/	.	/	.	/
O=C(c1ccc(Br)o1)N1CCN(c2ccc3nnc(-c4ccccc4)n3n2)CC1	14.1	.	.	.	/	.
COC(=O)/C=C/c1ccc(OC(=O)OC)c(OC(=O)OC)c1	12	/	.	.	.	.
O=C(CO/N=C1\CCCc2nonc21)Nc1ccc(Br)cc1	12	.	.	.	.	.
CC(=O)c1c(COC(=O)c2ccc(C)cc2)nc2ccccc2[n+]1[O-]	16.4	.	/	.	/	.
OC[C@@H](O)C1OC2NC(=S)OC2C1O (stereo not given in full)	.	.	.	.	.	/
Cc1nc2sc(C(c3ccc(C(C)C)cc3)N3CCN(CCO)CC3)c(O)n2n1 (stereo not given)	24	.	.	.	.	.
Cc1cccc2c(N)c3c(nc12)CCCC3 (tested in a mixture with another compound)	.	.	.	.	.	/
CN(CCOc1ccccc1)C(=O)c1cc([N+](=O)[O-])cc([N+](=O)[O-])c1	17	.	.	.	.	.
COCCNc1c(-c2cc3ccc(C)c(C)c3[nH]c2=O)nc2ccccn12	13	.	.	.	.	.
CC1=CC(C)(C)N(S(=O)(=O)c2ccc(C)cc2)c2ccccc21	.	.	.	/	.	/
CCOC(=O)c1c(NC(=O)COC(=O)c2cc(OC)c(OC)cc2[N+](=O)[O-])sc(C)c1C	.	.	.	.	.	/
CC/C(=N/Nc1ccc(Cl)cc1)c1cnnc(SC)n1	.	.	.	.	.	/
N#Cc1c2c(c(-n3cnc4ccccc43)n3c1nc1ccccc13)CCC2	.	4.8	.	.	.	/
COc1cc(SC)ccc1C(=O)Nc1ccc2c(c1)OCO2	13	.	.	.	.	.
CCC(C)[C@H](NC(=O)N1CCN(c2cccc(C(F)(F)F)c2)CC1)C(=O)OC (stereo not given in full)	11.8	.	.	.	.	.
CC1CCCCC1NC(=O)COC(=O)c1c2c(nc3ccccc13)/C(=C/c1ccco1)CC2 (stereo not given)	11.3	/	.	.	.	.

Source: PubChem BioAssay
